In ChEMBL document CHEMBL1157825, “1-(2-Ethoxyethyl)-1H-pyrazolo[4,3-d]pyrimidines as potent phosphodiesterase 5 (PDE5) inhibitors” (Bioorg Med Chem Lett, 2010):

assay: Volume of distribution at steady state in Beagle dog at 0.2 to 0.5 mg/kg, iv; type: ADME, organism-based, Canis lupus familiaris; set-up: dose 0.2-0.5 mg/kg, route intravenous; details: in vivo, read-out: Vdss
Summary of the method: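 Single IV dose of 0.2–0.5 mpk given to 10 kg beagles. Half-life reported in h, clearance in mL/min/kg and Vdss in L/kg.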

Vd [L/kg] | Structure (SMILES)
11.4 | CCOCCn1nc(CC)c2nc(N3CCN(C)CC3)nc(Nc3cc(C)ccn3)c21
3.8 | CCOCCn1nc(CC)c2nc(N3CCC(C(=O)O)CC3)nc(Nc3cc(C)ccn3)c21
50.4 | CCOCCn1nc(CC)c2nc(N3CCC(N)CC3)nc(Nc3cc(C)ccn3)c21
